Test results reported in paper PMC6662154 (ACS Central Science, 2019).
Where no end group is shown, it is not given here.

Columns and labels:
PscE–PscG heterodimer = molecular target: T1, PscE–PscG heterodimer (Pseudomonas aeruginosa, UniProt P95435); assay: Fluorescence polarization competitive binding assay
T1 sequence (P95435 1-115): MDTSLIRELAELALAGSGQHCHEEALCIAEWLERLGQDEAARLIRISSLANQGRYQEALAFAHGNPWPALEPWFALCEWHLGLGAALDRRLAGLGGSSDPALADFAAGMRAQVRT
T1 sequence (Q9I317 1-67 partner): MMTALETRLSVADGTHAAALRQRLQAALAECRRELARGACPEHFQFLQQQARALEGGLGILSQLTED

[1] = test system: secretion of ExoS by PAO1; assay: Inhibition of T3SS-mediated effector secretion; type: cell-based, Pseudomonas aeruginosa; conditions: 100 μM; PAO1 grown under low-calcium conditions
Summary of the method: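 To induce the T3SS, overnight PAO1 was diluted to OD600 0.3 in LB containing 5 mM EGTA and 20 mM MgCl2, with test compound, then shaken gently 3–4 h to OD 1.5. Controls were LB with 2% DMSO, and EGTA/MgCl2 medium with 2% DMSO. Supernatant proteins were TCA-precipitated (10%, 2 h on ice). Secreted and total ExoS were immunoblotted and measured by densitometry as % secreted of total; mean ± SD, three experiments.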

[2] = test system: J774A.1 cells infected with PAO1; assay: LDH release assay, PAO1-infected macrophages; type: cell-based, mouse; conditions: different concentrations, MOI 8, 5 h
[3] = test system: intracellular PAO1 in J774A.1 cells; assay: Quantification of intracellular bacteria in macrophages; type: cell-based, Pseudomonas aeruginosa; conditions: different concentrations; gentamicin at 2 h postinfection
Summary of the method: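 J774A.1 cells were seeded at 5 × 10^4 per well, grown 24 h and switched to serum-free medium 1 h before infection with mid-exponential PAO1 at MOI 8. Cells were infected 2 h with test compound (0–100 μM, 2% DMSO), washed, and exposed to gentamicin (50 μg/mL) for 2 h. Lysates were plated for intracellular counts, normalised to mock-treated infected cells; mean ± SD, three experiments.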

[4] = test system: PAO1 in the bronchoalveolar lavage; assay: Bacterial burden in bronchoalveolar lavage of PAO1-infected mice; type: in vivo, mouse; conditions: single dose 100 μM at the time of infection; sampled 18 h postinfection
Summary of the method: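 Female 6-week-old C57BL/6J mice were lightly anaesthetised with inhaled sevoflurane and given PAO1 intranasally (1 × 10^7 CFU in 20 μL PBS). Test compound (100 μM, 1% DMSO) was given with the inoculum; PBS with 1% DMSO served as mock treatment. At 18 h the animals were killed. Lavage was plated for counts. Lungs were formalin-fixed, paraffin-embedded, H&E-stained and scored by degree of inflammation.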

[5] = molecular target: T2, preformed PscE–PscG heterodimer (Pseudomonas aeruginosa, UniProt Q9I317 1-67; P95435 1-115); assay: ITC
T2 sequence (looked up) 1: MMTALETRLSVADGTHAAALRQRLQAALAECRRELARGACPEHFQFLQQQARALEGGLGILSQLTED
T2 sequence (looked up) 2: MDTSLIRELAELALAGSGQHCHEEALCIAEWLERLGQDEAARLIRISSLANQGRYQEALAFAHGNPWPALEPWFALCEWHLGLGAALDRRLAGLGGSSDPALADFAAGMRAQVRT

[6] = molecular target: T2, preformed PscE–PscG heterodimer; assay: fluorescence polarisation
PscG = molecular target: T3, PscG (Pseudomonas aeruginosa, UniProt P95435 1-115); assay: fluorescence polarisation
T3 sequence (looked up): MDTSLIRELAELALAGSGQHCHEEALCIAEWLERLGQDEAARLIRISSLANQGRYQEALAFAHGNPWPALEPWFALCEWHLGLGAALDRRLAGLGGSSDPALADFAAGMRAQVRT

[7] = molecular target: T2, preformed PscE–PscG heterodimer; assay: fluorescence polarisation; remark: listed apart in the source

`C[C@H]1COC2=C1C(=O)C(=O)c1c2ccc2c1CCCC2(C)C` [crpTSN, cryptotanshinone] was tested, and the “competition with FAM-PscF69–85 for PscE–PscG binding (result in words)” value (shortened to “competition”) (PscE–PscG heterodimer) was “inactive”, the “effect on secretion of ExoS” value [1] was “no inhibitory activity” and the “inhibition of Pseudomonas-aeruginosa-induced cell lysis (LDH release), in words” value [2] was “inactive”.

With `Cc1coc2c1C(=O)C(=O)c1c-2ccc2c1CCCC2(C)C` [tanshinone 2A] the “competition” value (PscE–PscG heterodimer) was “inactive”.

`CC(Oc1ccc(Cl)cc1Cl)C(=O)NCc1ccc2c(c1)OCO2` (stereo not drawn) [MBX-1641] was tested, and the “competition” value (PscE–PscG heterodimer) was “no effect”, the “inhibition of Pseudomonas-aeruginosa-induced cell lysis (LDH release), in words” value [2] was “inhibited” and the “inhibition of intracellular bacterial survival / proliferation of PAO1” value [3] was “inhibited”. The “bacterial burden in the bronchoalveolar lavage” value [4] was “reduced bacterial burden”.

TVTRALRDLMQGILQKI (peptide, UniProt P95434 69-85, looked up) [PscF^69–85] was tested, and the Kd [5] was 51.5 nM and the IC50 [6] was 4.32 µM.

TVTRALRDLMQGILQKI (peptide, UniProt P95434 69-85, looked up, also: fluorescein (FAM) label) [^FAMPscF^69–85] showed a Kd (PscG) of 10.8 µM and a Kd [7] of 52 nM.
